# Laboratory results: ChEMBL document CHEMBL1240415, “Design, synthesis and antimicrobial activities of some new quinoline derivatives carrying 1,2,3-triazole moiety” (2010)
# Experiments:
# Type in all cases: functional
# Staphylococcus aureus = test: Antibacterial activity against Staphylococcus aureus ATTC 25923 after 3 to 4 days by serial plate dilution method; settings: for MIC: Staphylococcus aureus, ATTC 25923
# Procedure, shortened: (§1)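 Serial dilutions in Mueller-Hinton broth in tubes, pH adjusted to 5.0 with phosphate buffer. Inoculated with a standardized bacterial suspension and incubated 16–18 h at 37 °C. MIC is the lowest concentration with no visible growth, tested over 6.25–100 µg/mL. Zones come from an agar well diffusion assay: compounds in DMSO are added to wells in seeded agar, DMSO control, triplicate plates, 37 °C for 3–4 days, inhibition zone diameter in mm.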
# Escherichia coli = test: Antibacterial activity against Escherichia coli ATTC 25922 after 3 to 4 days by serial plate dilution method; settings: for MIC: Escherichia coli, ATTC 25922; procedure, shortened: as §1
# Pseudomonas aeruginosa = test: Antibacterial activity against Pseudomonas aeruginosa ATCC 27853 after 3 to 4 days by serial plate dilution method; settings: for MIC: Pseudomonas aeruginosa, ATCC 27853; procedure, shortened: as §1
# Klebsiella pneumoniae = test: Antibacterial activity against recultured Klebsiella pneumoniae after 3 to 4 days by serial plate dilution method; settings: for MIC: Klebsiella pneumoniae; procedure, shortened: as §1
# Streptococcus pyogenes = test: Antibacterial activity against Streptococcus pyogenes after 3 to 4 days by serial plate dilution method; settings: for MIC: Streptococcus pyogenes; procedure, shortened: as §1
# Aspergillus flavus = test: Antifungal activity against Aspergillus flavus NCIM 524 after 3 to 4 days by serial plate dilution method; settings: for MIC: Aspergillus flavus, NCIM 524
# Procedure, shortened: (§2)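 Sabouraud agar made from peptone, glucose and agar in water, pH 5.7. Fungal spores suspended in normal saline and used to lawn the plates, which were dried 1 h at 37 °C. Wells punched and compounds added in DMSO, with a DMSO solvent control. Triplicate plates held at 37 °C for 3–4 days. Read-out is inhibition zone diameter.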
# Aspergillus fumigatus = test: Antifungal activity against Aspergillus fumigatus NCIM 902 after 3 to 4 days by serial plate dilution method; settings: for MIC: Aspergillus fumigatus, NCIM 902; procedure, shortened: as §2
# Talaromyces marneffei = test: Antifungal activity against recultured Penicillium marneffei after 3 to 4 days by serial plate dilution method; settings: for MIC: Talaromyces marneffei; procedure, shortened: as §2
# [1] = tested on: Trichophyton mentagrophytes; test: Antifungal activity against recultured Trichophyton mentagrophytes after 3 to 4 days by serial plate dilution method; settings: for MIC: Trichophyton mentagrophytes; procedure, shortened: as §2
# Candida albicans = test: Antifungal activity against Candida albicans after 3 to 4 days by serial plate dilution method; settings: for MIC: Candida albicans; procedure, shortened: as §2
Compound,diameter of the inhibition zone (DIZ) (Staphylococcus aureus) [mm],MIC (Staphylococcus aureus) [µg/mL],diameter of the inhibition zone (DIZ) (Escherichia coli) [mm],MIC (Escherichia coli) [µg/mL],diameter of the inhibition zone (DIZ) (Pseudomonas aeruginosa) [mm],MIC (Pseudomonas aeruginosa) [µg/mL],diameter of the inhibition zone (DIZ) (Klebsiella pneumoniae) [mm],MIC (Klebsiella pneumoniae) [µg/mL],diameter of the inhibition zone (DIZ) (Streptococcus pyogenes) [mm],MIC (Streptococcus pyogenes) [µg/mL],diameter of the inhibition zone (DIZ) (Aspergillus flavus) [mm],MIC (Aspergillus flavus) [µg/mL],diameter of the inhibition zone (DIZ) (Aspergillus fumigatus) [mm],MIC (Aspergillus fumigatus) [µg/mL],diameter of the inhibition zone (DIZ) (Talaromyces marneffei) [mm],MIC (Talaromyces marneffei) [µg/mL],diameter of the inhibition zone (DIZ) [1] [mm],MIC [1] [µg/mL],diameter of the inhibition zone (DIZ) (Candida albicans) [mm],MIC (Candida albicans) [µg/mL]
COc1ccc2nc(C)cc(-n3cc(CN(C)CCN(C)C)nn3)c2c1,14,6.25,14,6.25,14,6.25,14,6.25,16,6.25,16,6.25,14,6.25,16,6.25,14,6.25,12,6.25
COc1ccc2nc(C)cc(-n3cc(CNCCCN(C)C)nn3)c2c1,14,6.25,10,6.25,12,6.25,12,6.25,14,6.25,14,6.25,16,6.25,14,6.25,12,6.25,14,6.25
COc1ccc2nc(C)cc(-n3cc(CNC4CCCCC4)nn3)c2c1,<10,25,10,12.5,11,12.5,10,12.5,12,12.5,12,12.5,<10,25,10,12.5,<10,25,11,12.5
COc1ccc2nc(C)cc(-n3cc(CN4CCOCC4)nn3)c2c1,16,6.25,16,6.25,14,6.25,14,6.25,16,6.25,16,6.25,18,6.25,12,6.25,12,6.25,14,6.25
COc1ccc2nc(C)cc(-n3cc(CN(C)C4CCCCC4)nn3)c2c1,<10,50,<10,50,<10,50,<10,50,<10,50,<10,50,<10,50,<10,50,<10,50,<10,50
